In publication PMC5903430 (The international journal of biochemistry & cell biology, 2017):
“And” between values parts separate entries of the source, which are not always exact repeats. Identical values can stand only once. Counter-ions that a name gives are not always drawn. Like-named read-outs stand apart in the source and are kept apart here.

Legend:
[1] = biological target: hα7 AChR (Homo sapiens, UniProt P36544); format: cell-based; details: for hα7/hα3β4 IC50 ratio (selectivity): ratio using hα3β4 data of Arias et al., 2015
[2] = biological target: hα4β2 AChR (Homo sapiens, UniProt P17787+P43681); format: cell-based; details: for hα4β2/hα3β4 IC50 ratio (selectivity): ratio using hα3β4 data of Arias et al., 2015; for IC50: read-out: IC50 (inhibitory potency)
[3] = tested on: MHb (VI) neurons (endogenous α3β4* AChRs); assay: Patch-clamp recording of ACh-evoked currents from MHb; format: cell-based, mouse; details: for Reversibility of inhibition of ACh-evoked currents after washing: 180 μM, washing 13 min ((±)-18-MC) or 10 min ((+)-catharanthine); for IC50: read-out: IC50 (inhibitory potency on ACh-evoked currents), 100 μM ACh puffs, MHb (VI) neurons, single exponential fit
Summary of the method: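 Male C57BL/6J mice, 8–24 weeks. Coronal 250 μm slices through the medial habenula, recovered in oxygenated solution at 33 °C for 12 min. Neurons visualised by IR/DIC. Internal solution contained 2 mM QX-314. ACh (100 μM) puffed for 250 ms at 12 psi, with 1 μM atropine in the superfusate. Test compound at 0.07–180 μM; peak amplitudes measured before and after washout. Nonlinear least-squares fit gave IC50.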

[4] = tested on: α1β1γδ AChR; assay: Selectivity for hα3β4 over α1β1γδ AChRs; format: cell-based, human; details: ref Arias et al., 2011
[5] = tested on: hα3β4 AChR; details: read-out: IC50 at hα3β4 AChRs; HEK293-hα3β4 cells; ref Arias et al., 2015; cited from earlier work
[6] = ref Zhang et al., 2002; Maissonneuve and Glick, 2003; cited from earlier work
[7] = tested on: α3β4 and α4β2 AChRs; details: 20 μM; ref Glick et al., 2002a; cited from earlier work
[8] = biological target: hα3β4 AChR ([3H]ibogaine sites) (Homo sapiens, UniProt P30926+P32297); assay: [3H]ibogaine competition binding to hα3β4 AChR membranes from HEK293-hα3β4 cells
[9] = hα7, inhibition of 1.0 μM (±)-epibatidine-induced Ca2+ influx

Chain of hα7 AChR (P36544 23-502): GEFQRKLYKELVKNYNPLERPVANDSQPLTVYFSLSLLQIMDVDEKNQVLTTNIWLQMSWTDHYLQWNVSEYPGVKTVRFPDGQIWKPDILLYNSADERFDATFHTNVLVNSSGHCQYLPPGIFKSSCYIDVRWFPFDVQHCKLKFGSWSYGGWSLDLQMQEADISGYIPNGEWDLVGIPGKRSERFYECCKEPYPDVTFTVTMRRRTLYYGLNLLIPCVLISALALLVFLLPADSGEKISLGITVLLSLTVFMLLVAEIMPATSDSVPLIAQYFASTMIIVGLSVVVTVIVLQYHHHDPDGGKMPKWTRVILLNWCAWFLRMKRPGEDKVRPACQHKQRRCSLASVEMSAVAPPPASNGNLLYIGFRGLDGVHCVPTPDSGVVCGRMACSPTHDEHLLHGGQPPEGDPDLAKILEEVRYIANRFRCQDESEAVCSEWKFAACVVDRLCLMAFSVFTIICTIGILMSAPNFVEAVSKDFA
Chain of hα4β2 AChR (P17787 26-502): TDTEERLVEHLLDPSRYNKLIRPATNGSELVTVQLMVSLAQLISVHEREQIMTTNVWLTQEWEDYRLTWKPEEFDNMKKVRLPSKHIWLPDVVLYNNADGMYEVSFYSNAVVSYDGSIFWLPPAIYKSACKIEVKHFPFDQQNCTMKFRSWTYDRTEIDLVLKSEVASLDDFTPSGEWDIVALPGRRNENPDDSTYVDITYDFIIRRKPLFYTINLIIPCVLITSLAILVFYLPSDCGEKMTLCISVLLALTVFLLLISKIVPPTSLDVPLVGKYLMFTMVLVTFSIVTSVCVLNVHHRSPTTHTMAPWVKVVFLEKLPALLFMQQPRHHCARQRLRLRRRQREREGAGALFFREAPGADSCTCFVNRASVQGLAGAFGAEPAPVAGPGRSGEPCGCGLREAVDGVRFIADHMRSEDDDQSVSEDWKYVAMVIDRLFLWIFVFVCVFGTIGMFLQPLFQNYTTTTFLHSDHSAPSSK
Chain of hα4β2 AChR (P43681 29-627): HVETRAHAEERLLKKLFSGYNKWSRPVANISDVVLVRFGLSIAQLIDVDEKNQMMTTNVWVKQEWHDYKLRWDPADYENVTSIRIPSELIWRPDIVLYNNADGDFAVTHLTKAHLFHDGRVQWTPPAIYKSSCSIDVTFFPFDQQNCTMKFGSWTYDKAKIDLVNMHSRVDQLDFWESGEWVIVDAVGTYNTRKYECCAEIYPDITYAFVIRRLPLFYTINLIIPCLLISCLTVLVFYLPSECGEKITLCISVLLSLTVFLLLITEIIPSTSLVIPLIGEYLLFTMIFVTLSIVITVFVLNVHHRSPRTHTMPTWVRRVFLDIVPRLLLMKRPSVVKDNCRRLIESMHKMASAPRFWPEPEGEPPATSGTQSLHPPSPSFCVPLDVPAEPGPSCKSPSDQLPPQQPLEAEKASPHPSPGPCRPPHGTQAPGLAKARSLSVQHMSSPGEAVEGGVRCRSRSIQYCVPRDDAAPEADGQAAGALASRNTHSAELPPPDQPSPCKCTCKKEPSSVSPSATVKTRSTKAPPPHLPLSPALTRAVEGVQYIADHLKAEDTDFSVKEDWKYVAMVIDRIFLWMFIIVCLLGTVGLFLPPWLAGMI
Chain of hα3β4 AChR ([3H]ibogaine sites) (P32297 32-505): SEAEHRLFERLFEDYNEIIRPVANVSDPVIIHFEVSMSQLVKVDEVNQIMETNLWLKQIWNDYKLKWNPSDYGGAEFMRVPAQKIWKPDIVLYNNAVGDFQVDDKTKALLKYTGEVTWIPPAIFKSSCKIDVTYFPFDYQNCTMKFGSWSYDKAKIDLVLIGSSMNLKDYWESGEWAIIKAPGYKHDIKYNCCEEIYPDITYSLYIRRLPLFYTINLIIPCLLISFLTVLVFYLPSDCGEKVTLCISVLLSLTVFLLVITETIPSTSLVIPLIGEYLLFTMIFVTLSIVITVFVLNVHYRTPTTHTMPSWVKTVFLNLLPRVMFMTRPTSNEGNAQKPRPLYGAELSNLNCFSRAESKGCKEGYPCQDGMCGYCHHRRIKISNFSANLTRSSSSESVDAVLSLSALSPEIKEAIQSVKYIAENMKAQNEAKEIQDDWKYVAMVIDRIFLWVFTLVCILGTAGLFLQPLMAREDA
Chain of hα3β4 AChR ([3H]ibogaine sites) (P30926 22-498): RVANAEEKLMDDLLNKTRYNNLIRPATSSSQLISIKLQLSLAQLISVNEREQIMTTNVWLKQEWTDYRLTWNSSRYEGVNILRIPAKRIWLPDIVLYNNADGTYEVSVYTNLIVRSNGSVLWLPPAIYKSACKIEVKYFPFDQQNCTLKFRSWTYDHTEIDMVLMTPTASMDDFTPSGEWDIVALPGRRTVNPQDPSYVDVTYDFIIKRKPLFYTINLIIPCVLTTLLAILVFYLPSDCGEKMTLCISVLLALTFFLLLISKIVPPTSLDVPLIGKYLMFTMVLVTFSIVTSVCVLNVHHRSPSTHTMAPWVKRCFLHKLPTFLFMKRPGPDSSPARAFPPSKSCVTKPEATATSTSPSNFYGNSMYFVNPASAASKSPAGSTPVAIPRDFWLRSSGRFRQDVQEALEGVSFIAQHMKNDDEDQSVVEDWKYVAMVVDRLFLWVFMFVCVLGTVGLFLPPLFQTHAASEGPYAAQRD

## Clc1ccc(C2CC3CCC2N3)cn1 (racemic) [(±)-epibatidine, (±)-Epibatidine, reference compound]
[1]; read-out: EC50 (activation potency), agonist-induced Ca2+ influx, GH3-hα7 cells, n = 25
  EC50: 0.026 ± 0.004 µM

## CCC1=C[C@@H]2CN3CCc4c([nH]c5ccccc45)[C@@](C(=O)OC)(C2)[C@@H]13 [(+)-Catharanthine, (+)-3,4-didehydrocoronaridine]
[1]; [9]
  nH (Hill coefficient): 1.43 ± 0.20
[1]
  hα7/hα3β4 IC50 ratio (selectivity): 32.0 x-fold
[1]; listed as (+)-catharanthine
  hα7/hα3β4 IC50 ratio (selectivity): 32 x-fold
[2]
  nH (Hill coefficient): 1.48 ± 0.25
  hα4β2/hα3β4 IC50 ratio (selectivity): 18.5 x-fold
[2]; listed as (+)-catharanthine
  hα4β2/hα3β4 IC50 ratio (selectivity): 18 x-fold
[3]
  Reversibility of inhibition of ACh-evoked currents after washing: reversible inhibition
  IC50: 27 ± 4 µM
[4]
  Selectivity for hα3β4 over α1β1γδ AChRs: 29 fold
[5]
  IC50: 0.68 ± 0.1 µM

## COCCC1CC2CN3CCc4c([nH]c5ccccc45)C(C(=O)OC)(C2)C13.Cl (racemic) [(±)-18-MC, (±)-18-Methoxycoronaridine hydrochloride]
[1]; [9]
  nH (Hill coefficient): 2.21 ± 0.50
[1]
  hα7/hα3β4 IC50 ratio (selectivity): 23.6 x-fold
[6]
  half-life (metabolism to 18-HC): ~1.67 h
[2]
  nH (Hill coefficient): 1.85 ± 0.17
  hα4β2/hα3β4 IC50 ratio (selectivity): 4 x-fold and 4.3 x-fold
[3]
  Reversibility of inhibition of ACh-evoked currents after washing: reversible inhibition
  IC50: 28 ± 6 µM
[5]
  IC50: 1.47 ± 0.21 µM

## CNCC[C@H]1CC2CN3CCc4c([nH]c5ccccc45)[C@](C(=O)OC)(C2)[C@H]13 (racemic) [(±)-18-MAC, (±)-18-Methylaminocoronaridine]
[1]; GH3-hα7 cells, 5 min pre-incubation, 1.0 μM (±)-epibatidine
  IC50 (inhibitory potency): No effect
[2]
  nH (Hill coefficient): 1.40 ± 0.14
  hα4β2/hα3β4 IC50 ratio (selectivity): 7.9 x-fold
  IC50: 20.7 ± 3 µM

## (±)-18-hydroxycoronaridine [(±)-18-HC]
[1]
  nH (Hill coefficient): 1.64 ± 0.20
  hα7/hα3β4 IC50 ratio (selectivity): 26.1 x-fold
[2]
  nH (Hill coefficient): 1.27 ± 0.06
  hα4β2/hα3β4 IC50 ratio (selectivity): 8.8 x-fold
  IC50: 24.8 ± 1.2 µM

## 12-methoxyibogamine [(−)-ibogaine]
[7]
  AChR subtypes inhibited in voltage-clamp recordings: inhibits both α3β4 and α4β2 subtypes

## CC(NC(C)(C)C)C(=O)c1cccc(Cl)c1 (stereo not shown) [bupropion, bupropion hydrochloride]
[8]; desensitized state [in the presence of (−)-nicotine]
  nH (Hill coefficient): 0.75 ± 0.08
[8]; resting state [no agonist]
  nH (Hill coefficient): 0.72 ± 0.05
